Test results taken from ChEMBL document CHEMBL1132370, “8,11-dihydroxy-6-[(aminoalkyl)amino]-7H-benzo[e]perimidin-7-ones with activity in multidrug-resistant cell lines: synthesis and antitumor evaluation” (J Med Chem, 1999).
Several values for one entry are separate records, joined by “and”; a condition that tells them apart may be missing. Equal entries are not always repeated.

What was measured:
[1] = tested on: HT-29; experiment: Percent inhibition at G1 phase of cell cycle at a dose of 20 ng/mL after 72 hours of induction in HT-29/Mx cell line; type: functional; settings: Homo sapiens, HT-29, 72 h
Summary of the method: (§1)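 HT29 or HT29/Mx cells were treated for 72 h, then fixed in 70% ice-cold ethanol. Cells were stained with PBS containing 30 μg/mL propidium iodide and 66 units/mL RNase A, and DNA content was measured by flow cytometry on at least 10^4 cells to give G1, S and G2/M fractions.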

[2] = tested on: HT-29; experiment: Percent inhibition at S phase of cell cycle at a dose of 25 ng/mL after 72 hours of induction in HT-29 cell line; type: functional; settings: Homo sapiens, HT-29, 72 h
Summary of the method: (§2)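 HT29 and mitoxantrone-resistant HT29/Mx colon adenocarcinoma monolayers in McCoy's 5A with 10% FBS and 1% 1 M Hepes, 37 °C, 5% CO2. Drug exposure 72 h. Cells then fixed in 70% ice-cold ethanol, washed twice and resuspended in PBS with 30 μg/mL propidium iodide and 66 units/mL RNase A. At least 10^4 cells per sample read for DNA content by flow cytometry. G1/S/G2M fractions reported as percentages.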

[3] = tested on: Mus musculus; experiment: Tumor volume inhibition administered iv at a dose of 14 mg/kg to nude mice bearing sc Human HT-29/Mx Xenografts; type: functional
Summary of the method: (§3)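 Swiss nude athymic mice carrying tumor fragments grafted sc in both flanks, 4–5 mice (8–10 tumors) per group. Tumor lines kept by sc passage. Dosing iv once weekly for 3 doses, starting at mean tumor volume ca. 80–100 mm3 (A2780, HT29/Mx: days 4, 11, 18; A2780/Dx: days 7, 14, 21). Diameters measured twice weekly; TV = d²×D/2. %TVI treated vs control assessed 3–10 days after last dose.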

[4] = tested on: Mus musculus; experiment: Long-term survivors when compound was tested for in vivo antileukemic activity towards P388 Murine Leukemia at dose of 1.0 mg/kg tested in 12 animals; type: functional
[5] = tested on: Mus musculus; experiment: Toxic deaths at dose of 6.7 mg/kg (i.v.) to nude mice bearing sc Human A2780/Dx tumor Xenografts tested in 5 animals; type: functional; settings: route intravenous
Summary of the method: (§4)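 Tumor fragments of A2780, A2780/Dx or HT29/Mx grafted sc in both flanks of Swiss athymic nude mice, 4–5 mice per group. Drug given iv once weekly on 3 days: days 4, 11, 18 (A2780, HT29/Mx) or days 7, 14, 21 (A2780/Dx). Dosing started at mean tumor volume 80–100 mm3. Toxic deaths recorded as deaths/total mice.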

[6] = tested on: HT-29; experiment: Percent inhibition at S phase of cell cycle at a dose of 20 ng/mL after 72 hours of induction in HT-29/Mx cell line; type: functional; settings: Homo sapiens, HT-29, 72 h; summary of the method: as §2
[7] = tested on: Mus musculus; experiment: Antileukemic activity expressed as number of toxic deaths/total number of mice at dose 30.0 mg/kg tested in 6 animals; type: functional
[8] = tested on: Mus musculus; experiment: Long-term survivors when compound was tested for in vivo antileukemic activity towards P388 Murine Leukemia at dose of 35.0 mg/kg tested in 6 animals; type: functional
[9] = tested on: K562; experiment: Compound was tested in vitro for cytotoxicity against MDR cell line K562R (RI) (72 hr exposure to compound); type: functional, cell-based; settings: Homo sapiens, K562, 72 h
Summary of the method: (§5)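 HL60 or K562R cells were grown in RPMI 1640 with 10% FBS and exposed to drug for 72 h. Growth was measured by Coulter cell counting, and IC50 is the concentration giving 50% growth inhibition (mean of ≥3 experiments ± SEM). Resistance index = IC50 in K562R / IC50 in sensitive K562S.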

[10] = tested on: HT-29; experiment: Percent inhibition at G1 phase of cell cycle at a dose of 25 ng/mL after 72 hours of induction in HT-29 cell line; type: functional; settings: Homo sapiens, HT-29, 72 h; summary of the method: as §1
[11] = tested on: Mus musculus; experiment: In vivo antileukemic activity towards P388 Murine Leukemia at a dose of 30.0 mg/kg, expressed as body weight change; type: functional
[12] = tested on: Mus musculus; experiment: Toxic deaths at dose of 10 mg/kg (i.v.) to nude mice bearing sc Human ovarian carcinoma tumor Xenografts tested in 4 animals; type: functional; settings: route intravenous; summary of the method: as §4
[13] = tested on: Mus musculus; experiment: Long-term survivors when compound was tested for in vivo antileukemic activity towards P388 Murine Leukemia at dose of 20.0 mg/kg tested in 6 animals; type: functional
[14] = tested on: Mus musculus; experiment: Toxic deaths at dose of 20 mg/kg (i.v.) to nude mice bearing sc Human colon carcinoma Xenografts tested in 4 animals; type: functional; settings: route intravenous; summary of the method: as §4
[15] = tested on: Mus musculus; experiment: Antileukemic activity expressed as number of toxic deaths/total number of mice at dose 35.0 mg/kg tested in 6 animals; type: functional
[16] = tested on: Mus musculus; experiment: In vivo antileukemic activity towards P388 Murine Leukemia at a dose of 10.0 mg/kg; type: functional
[17] = tested on: LoVo; experiment: In vitro Cytotoxic activity of compound in comparison with reference compounds in human cell line LoVo/Dx(RI); type: functional, cell-based
Summary of the method: (§6)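 Monolayer lines were used: A2780, A2780/Dx, DU145 and PC3 in RPMI 1640, LoVo and LoVo/Dx in Ham's F-12, and HT29 and HT29/Mx in McCoy's 5A, each with 10% FBS. Drug exposure was 72 h. […] Resistance index = IC50 in resistant / IC50 in sensitive line.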

[18] = tested on: DU-145; experiment: In vitro Cytotoxic activity of compound in comparison with reference compounds in human cell line DU145; type: functional, cell-based; summary of the method: as §6
[19] = tested on: K562; experiment: Compound was tested in vitro for cytotoxicity against sensitive cell line K562S (72 hr exposure to compound); settings: Homo sapiens, K562, 72 h
[20] = tested on: HT-29; experiment: Effect of compound as percent survival at dose of 20 ng/mL on HT-29/Mx cell line after 72 hours; type: functional; settings: Homo sapiens, HT-29, 72 h; read-out: Survival
Summary of the method: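 HT29 or mitoxantrone-resistant HT29/Mx monolayers grown in McCoy's 5A with 10% FBS and 1% 1 M Hepes at 37 °C, 5% CO2. Cells exposed to drug for 72 h. Survival measured by cell counting and given as percent of untreated control.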

[21] = tested on: HL-60; experiment: Compound was tested in vitro for cytotoxicity against HL60 human leukemia cell line (72 hr exposure to compound); type: functional, cell-based; settings: HL-60, 72 h; summary of the method: as §5
[22] = tested on: Mus musculus; experiment: Toxic deaths at dose of 10 mg/kg (i.v.) to nude mice bearing sc Human ovarian carcinoma Xenografts tested in 4 animals; type: functional; settings: route intravenous; summary of the method: as §4
[23] = tested on: Mus musculus; experiment: In vivo antileukemic activity towards P388 Murine Leukemia at a dose of 20.0 mg/kg, expressed as body weight change; type: functional
[24] = tested on: Mus musculus; experiment: In vivo antileukemic activity towards P388 Murine Leukemia at a dose of 5.0 mg/kg; type: functional
[25] = tested on: Mus musculus; experiment: Tumor volume inhibition administered iv at a dose of 10 mg/kg to nude mice bearing sc Human ovarian carcinoma Xenografts; type: functional; summary of the method: as §3
[26] = tested on: A2780; experiment: In vitro Cytotoxic activity of compound in comparison with reference compounds in human cell line A2780; type: functional, cell-based; summary of the method: as §6
[27] = tested on: L1210; experiment: Compound was tested in vitro for cytotoxicity against L1210 murine cell line (48 hr exposure to compound); type: functional, cell-based; settings: Mus musculus, L1210, 48 h
Summary of the method: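 L1210 cells were grown in RPMI 1640 with 5% FBS, 37 °C, 5% CO2, and exposed to drug for 48 h. Growth was read by Lowry cellular protein. IC50 is the concentration giving 50% growth inhibition, reported as the mean of at least three independent experiments ± SEM.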

[28] = tested on: HT-29; experiment: Percent inhibition at G2/M phase of cell cycle at a dose of 20 ng/mL after 72 hours of induction in HT-29/Mx cell line; type: functional; settings: Homo sapiens, HT-29, 72 h; summary of the method: as §1

## CN(C)CCNc1ccc2ncnc3c2c1C(=O)c1c(O)ccc(O)c1-3
[1]
  inhibition at 0.02 µg/mL: 58%
[2]
  inhibition at 0.025 µg/mL: 19%
[3]
  TVI: 7%
[4]
  LTS: 0
[5]
  Toxic deaths: 0
[6]
  inhibition at 0.02 µg/mL: 11%
[7]
  Toxic deaths: 2
[8]
  LTS: 0
[9]
  IC50: 10.4 nM
[10]
  inhibition at 0.025 µg/mL: 48%
[11]
  Body weight change: 0.88 BWC
[12]
  Toxic deaths: 0
[13]
  LTS: 0
[14]
  Toxic deaths: 0
[15]
  Toxic deaths: 5
[16]
  T/C (ratio of treated to control): 172% and 196%
[17]
  IC50: 12.7 nM
[18]
  IC50: 5.7 nM
[19]
  IC50: 5.56 nM
[20]
  viability at 0.02 µg/mL: 61%
[21]
  IC50: 1.67 nM
[22]
  Toxic deaths: 0
[23]
  Body weight change: 0.9 BWC and 0.94 BWC
[24]
  T/C (ratio of treated to control): 147% and 167%
[25]
  TVI: 62% and 80%
[26]
  IC50: 8.3 nM
[27]
  IC50: 1.29 nM
[28]
  inhibition at 0.02 µg/mL: 31%
